Reference: ChEMBL document CHEMBL1135591, “Synthesis and characterization of a series of novel monoacylated ascorbic acid derivatives, 6-O-acyl-2-O-alpha-D-glucopyranosyl-L-ascorbic acids, as skin antioxidants” (J Med Chem, 2002)

Tests used:
[1] = Compound was evaluated for its partition between n-octanol and water(pH 7); assay type: physicochemical; details: buffer
Method in brief: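 100 mM stock in DMSO diluted to 1 mM in 50 mM potassium phosphate buffer (pH 7.0); 5 mL aqueous solution mixed and partitioned with 5 mL n-octanol. Compound in the octanol phase quantified by HPLC (UV 240 nm). Mean ± SD, n = 6.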

[2] = Free radical scavenging assessed as 50% reduction in DPPH absorbance (516 nm); assay type: functional
Method in brief: (§1)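 DPPH (0.5 mM in ethanol, 1 part) mixed with antioxidant in ethanol/H2O 1:1 (4 parts; 1.25 × 10⁻⁶ to 1.25 × 10⁻³ M solutions); DPPH in reaction 10⁻⁴ M. Room temperature, 20 min; decolorization read at 516 nm. EC50 = concentration giving 50% of blank absorbance, from dose-response curve; mean ± SD of triplicates.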

[3] = Free radical scavenging assessed as color reduction of DPPH; assay type: functional; method in brief: as §1

Compound	Distribution percent [1]	EC50 [2]	Scavenging activity [3] [%]
O=C1O[C@H]([C@@H](O)CO)C(O)=C1O [ASCORBIC ACID]	0.7	2.2 10uM	94.3
CCCCCCCCCCCCCCCCCC(=O)OC[C@H](O)[C@H]1OC(O)=C(O[C@@H]2OC(CO)[C@@H](O)C(O)[C@@H]2O)C1=O (stereo partly specified)	84.6	4.4 10uM	77.5
CCCCCCCC(=O)OC[C@H](O)[C@H]1OC(O)=C(O[C@@H]2OC(CO)[C@@H](O)C(O)[C@@H]2O)C1=O (stereo partly specified)	43.4	5.7 10uM	76.6
O=C1C(OS(=O)(=O)O)=C(O)O[C@@H]1[C@@H](O)CO			0
CCCCCCCCCC(=O)OC[C@H](O)[C@H]1OC(O)=C(O[C@@H]2OC(CO)[C@@H](O)C(O)[C@@H]2O)C1=O (stereo partly specified)	76.6	4.2 10uM	73.6
CCCCCCCCCCCCCCCC(=O)OC[C@H](O)[C@H]1OC(O)=C(OC(=O)CCCCCCCCCCCCCCC)C1=O			23.7
O=C1C(OP(=O)(O)O)=C(O)O[C@@H]1[C@@H](O)CO			1.5
CCCCCCCCCCCC(=O)OC[C@H](O)[C@H]1OC(O)=C(O[C@@H]2OC(CO)[C@@H](O)C(O)[C@@H]2O)C1=O (stereo partly specified)	83.8	4.6 10uM	76.2
CCCCCCCCCCCCCCCC(=O)OC[C@H](O)[C@H]1OC(O)=C(O[C@@H]2OC(CO)[C@@H](O)C(O)[C@@H]2O)C1=O (stereo partly specified)	87.3	4.1 10uM	76.4
VITAMIN E [listing 1 of 2 here]			90.9
CCCCCCCCCCCCCCCC(=O)OC[C@H](O)[C@H]1OC(=O)C(O)=C1O			95.7

More lines, main results first:

Distribution percent [1]	EC50 [2]	Compound	Scavenging activity [3] [%]
87	4.4 10uM	CCCCCCCCCCCCCC(=O)OC[C@H](O)[C@H]1OC(O)=C(O[C@@H]2OC(CO)[C@@H](O)C(O)[C@@H]2O)C1=O (stereo partly specified)	74.1
8.7	5.4 10uM	CCCCCC(=O)OC[C@H](O)[C@H]1OC(O)=C(O[C@@H]2OC(CO)[C@@H](O)C(O)[C@@H]2O)C1=O (stereo partly specified)	73.8
0	6.1 10uM	O=C1C(O[C@@H]2OC(CO)[C@@H](O)C(O)[C@@H]2O)=C(O)O[C@@H]1[C@@H](O)CO (stereo partly specified)	68.9
	1.9 10uM	VITAMIN E [listing 2 of 2 here]	
4	5.9 10uM	CCCC(=O)OC[C@H](O)[C@H]1OC(O)=C(O[C@@H]2OC(CO)[C@@H](O)C(O)[C@@H]2O)C1=O (stereo partly specified)	69.2
